Experimental data: ChEMBL document CHEMBL1132240, “Design and synthesis of modified quinolones as antitumoral acridones” (J Med Chem, 1999)

What was measured:
P388 [1] = test: In vivo antitumor activity against Murine P388 Leukemia at 50 mg/kg dose;(Median survival time of treated mice)/(median survival time of controls) x100; type: functional, Mus musculus
Summary of the method: (§1)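 Female BD2F1 mice (8 weeks, 20-22 g), eight per group, given 10^5 P388 cells ip on day 0. From 24 h later, drug was given ip once daily for 9 days as a micronized suspension in 0.5% carboxymethylcellulose. Deaths were recorded daily over a 33-day study. %T/C = median survival time of treated / median survival time of controls × 100; >125 taken as significant.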

LoVo [2] = test: Cytotoxic activity against solid tumor, LoVo, (human colon adenocarcinoma) Concentration of agent required to reduce cell viability by 50%; type: functional, cell-based
Summary of the method: (§2)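 Modified MTT assay. Cells seeded per well with graded drug: CHO 2.5 × 10^3, B16 5 × 10^3, P388 and LLC 10^4, HL-60 and LoVo 5 × 10^4. After 68 h, MTT (2.5 mg/mL) added for 4 h at 37 °C. Formazan dissolved in DMSO and A550 read. Inhibition taken as fractional A550 decrease vs control. IC50/IC90 from Chou's median-effect equation.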

P388 [3] = test: In vivo antitumor activity against Murine P388 Leukemia at 75 mg/kg dose;(Median survival time of treated mice)/(median survival time of controls) x100; type: functional, Mus musculus; summary of the method: as §1
CHO [4] = test: Cytotoxic activity against solid tumor, CHO (Chinese hamster ovaric carcinoma) Concentration of agent required to reduce cell viability by 90%; type: functional; conditions: Cricetulus griseus; summary of the method: as §2
CHO [5] = test: Cytotoxic activity against solid tumor, CHO (Chinese hamster ovaric carcinoma) Concentration of agent required to reduce cell viability by 50%; type: functional, cell-based; conditions: Cricetulus griseus; summary of the method: as §2
B16 [6] = test: Cytotoxic activity against solid tumor, B16 (murine melanoma) Concentration of agent required to reduce cell viability by 90%; type: functional; conditions: Mus musculus; summary of the method: as §2
P388 [7] = test: Cytotoxic activity against Murine Lymphocytic Leukemia P388 Concentration of agent required to reduce cell viability by 50%; type: functional, cell-based; conditions: Mus musculus; summary of the method: as §2
HL-60 [8] = test: Relative cytotoxicity against Human promyelocytic Leukemia(HL-60) cells; Value is in range, activity expressed as IC90; type: functional
Summary of the method: (§3)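 Second-stage assay on HL-60 (5 × 10^4/well) and soybean-agglutinin-negative mononuclear marrow cells (5 × 10^5/well) from six healthy donors. Four wells per concentration, 48 h at 37 °C, then [125I]iododeoxyuridine plus fluorodeoxyuridine for 18 h. Inhibition from fractional uptake decrease; IC50/IC90 by median-effect equation. Ranges are antilog(mean log ± 2SD); ratios use mean antilogs.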

[9] = Ratio of antilog(mean log IC50 in bone marrow sample) and antolog(mean log IC50) in HL-60); type: functional; summary of the method: as §3
[10] = Ratio of antilog(mean log IC50 in bone marrow sample) and antolog(mean log IC90) in HL-60); type: functional; summary of the method: as §3
HL-60 [11] = test: Cytotoxic activity against Human promyelocytic Leukemia HL-60 Concentration of agent required to reduce cell viability by 90%; type: functional; summary of the method: as §2
[12] = tested on: Lewis lung carcinoma cell line; test: Cytotoxic activity against solid tumor LLC(Lewis lung carcinoma), concentration of agent required to reduce cell viability by 50%; type: functional, cell-based; conditions: Mus musculus; summary of the method: as §2
P388 [13] = test: Cytotoxic activity Murine Lymphocytic Leukemia P388 Concentration of agent required to reduce cell viability by 90%; type: functional; conditions: Mus musculus; summary of the method: as §2
Homo sapiens [14] = organism: Homo sapiens; test: Relative cytotoxicity against Human bone marrow samples; Value is in range, activity expressed as IC50; type: functional; summary of the method: as §3
HL-60 [15] = test: Cytotoxic activity against Human promyelocytic Leukemia HL-60 Concentration of agent required to reduce cell viability by 50%; type: functional, cell-based; summary of the method: as §2
P388 [16] = test: In vivo antitumor activity against Murine P388 Leukemia at 100 mg/kg dose;(Median survival time of treated mice)/(median survival time of controls) x100; type: functional, Mus musculus; summary of the method: as §1
B16 [17] = test: Cytotoxic activity against solid tumor, B16 (murine melanoma) Concentration of agent required to reduce cell viability by 50%; type: functional, cell-based; conditions: Mus musculus; summary of the method: as §2
HL-60 [18] = test: Relative cytotoxicity against Human promyelocytic Leukemia(HL-60) cells; Value is in range, activity expressed as IC50; type: functional, cell-based; summary of the method: as §3
[19] = Ratio of antilog(mean log IC90 in bone marrow sample) and antolog(mean log IC90) in HL-60); type: functional; summary of the method: as §3
[20] = tested on: Lewis lung carcinoma cell line; test: Cytotoxic activity against solid tumor LLC(Lewis lung carcinoma), concentration of agent required to reduce cell viability by 90%; type: functional; conditions: Mus musculus; summary of the method: as §2
LoVo [21] = test: Cytotoxic activity against solid tumor, LoVo, (human colon adenocarcinoma) Concentration of agent required to reduce cell viability by 90%; type: functional; summary of the method: as §2
P388 [22] = test: In vivo antitumor activity against Murine P388 Leukemia at 25 mg/kg dose;(Median survival time of treated mice)/(median survival time of controls) x100; type: functional, Mus musculus; summary of the method: as §1
Homo sapiens [23] = organism: Homo sapiens; test: Relative cytotoxicity against Human bone marrow samples; Value is in range, activity expressed as IC90; type: functional; summary of the method: as §3
B16 [24] = test: Cytotoxic activity against solid tumor, B16 (murine melanoma) Concentration of agent required to reduce cell viability by 90%; Not observed; type: functional, cell-based; conditions: Mus musculus; summary of the method: as §2
CHO [25] = test: Cytotoxic activity against solid tumor, CHO (Chinese hamster ovaric carcinoma) Concentration of agent required to reduce cell viability by 90%; Not observed; type: functional, cell-based; conditions: Cricetulus griseus; summary of the method: as §2
[26] = tested on: Lewis lung carcinoma cell line; test: Cytotoxic activity against solid tumor LLC(Lewis lung carcinoma), concentration of agent required to reduce cell viability by 90%; not observed; type: functional, cell-based; conditions: Mus musculus; summary of the method: as §2

## CCN(CC)CCn1c2cc(Cl)c(N)cc2c(=O)c2c(O)cc(O)cc21
P388 [1]
  T/C: 109%
LoVo [2]
  IC50: 5.4 µM
P388 [3]
  T/C: 110%
CHO [4]
  IC90: 6.3 µM
CHO [5]
  IC50: 1.5 µM
B16 [6]
  IC90: 5.9 µM
P388 [7]
  IC50: 1.4 µM
HL-60 [8]
  IC90: 5.74 µM
[9]
  Ratio: 0.3
[10]
  Ratio: 0.2
HL-60 [11]
  IC90: 10 µM
[12]
  IC50: 3.6 µM
P388 [13]
  IC90: 3.5 µM
Homo sapiens [14]
  IC50: 1.52 µM
HL-60 [15]
  IC50: 3.9 µM
P388 [16]
  T/C: 111%
B16 [17]
  IC50: 1 µM
HL-60 [18]
  IC50: 3.61 µM
[19]
  Ratio: 0.7
[20]
  IC90: 11 µM
LoVo [21]
  IC90: 14 µM
P388 [22]
  T/C: 105%
Homo sapiens [23]
  IC90: 6.46 µM

## CCN(CC)CCn1c2cc(N3CCC(O)CC3)c(N)cc2c(=O)c2c(O)cc(O)cc21
LoVo [2]
  IC50: > 32 µM
CHO [5]
  IC50: 23 µM
P388 [7]
  IC50: 0.62 µM
HL-60 [8]
  IC90: 0.657 µM
[9]
  Ratio: 0.4
B16 [24]
  IC90: Not observed
[10]
  Ratio: 0.3
HL-60 [11]
  IC90: 3.6 µM
[12]
  IC50: 8.7 µM
P388 [13]
  IC90: 1.6 µM
CHO [25]
  IC90: Not observed
Homo sapiens [14]
  IC50: 0.168 µM
HL-60 [15]
  IC50: 2.2 µM
B16 [17]
  IC50: 1.7 µM
[26]
  IC90: Not observed
HL-60 [18]
  IC50: 0.51 µM
[19]
  Ratio: 1.1
LoVo [21]
  IC90: > 32 µM
Homo sapiens [23]
  IC90: 0.672 µM
